This passage reports IC50 results from BindingDB's records for doi:10.1021/jm00012a002 (Tosoh, 1995).

Assay [1] concerns the target HIV-1 RT (reverse transcriptase). Put plainly: Inhibitory effect on HIV-1 RT activity using template primer,poly (rA)-oligo (dT). The method, boiled down: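 Recombinant HIV-1 reverse transcriptase with poly(rA)-oligo(dT) as template-primer; IC50 is the 50% inhibition concentration, given as the mean of at least two separate experiments.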
Assay [2] in a line: Inhibitory effect on HIV-1 RT activity using template primer,poly (rC)-oligo (dG).

One may read the IC50 as the concentration that gives 50% inhibition. `CC(=O)c1ccc(C)cc1N[C@H](C(N)=O)c1c(Cl)cccc1Cl` showed an IC50 in assay [1] of 16 µM.

On to `CCN(C)C(=O)Oc1nsnc1-c1c(Cl)cccc1Cl` [Ethyl-methyl-carbamic acid 4-(2,6-dichloro-phenyl)-[1,2,5]thiadiazol-3-yl ester], for which the IC50 in assay [1] is 3.4 µM; in assay [2], 0.3 µM.

For the molecule `CCCN(C)C(=O)Oc1nsnc1-c1c(Cl)cccc1Cl` [Methyl-propyl-carbamic acid 4-(2,6-dichloro-phenyl)-[1,2,5]thiadiazol-3-yl ester], the results for the 50% inhibitory concentration (IC50) in assay [1] and in assay [2] were 5.8 µM and 0.8 µM, respectively.

Molecule `CCCCN(C)C(=O)Oc1nsnc1-c1c(Cl)cccc1Cl` [Butyl-methyl-carbamic acid 4-(2,6-dichloro-phenyl)-[1,2,5]thiadiazol-3-yl ester] yielded an IC50 in assay [1] of 12 µM. This lies in the double-digit micromolar range.
